{"source": "ChEMBL document CHEMBL1149297", "about": "(J Med Chem, 2004)", "key": {"[1]": {"molecular_target": "T1, Neuronal acetylcholine receptor; alpha3/beta4 (Homo sapiens, UniProt P30926+P32297)", "T1 sequence (P30926 whole entry)": "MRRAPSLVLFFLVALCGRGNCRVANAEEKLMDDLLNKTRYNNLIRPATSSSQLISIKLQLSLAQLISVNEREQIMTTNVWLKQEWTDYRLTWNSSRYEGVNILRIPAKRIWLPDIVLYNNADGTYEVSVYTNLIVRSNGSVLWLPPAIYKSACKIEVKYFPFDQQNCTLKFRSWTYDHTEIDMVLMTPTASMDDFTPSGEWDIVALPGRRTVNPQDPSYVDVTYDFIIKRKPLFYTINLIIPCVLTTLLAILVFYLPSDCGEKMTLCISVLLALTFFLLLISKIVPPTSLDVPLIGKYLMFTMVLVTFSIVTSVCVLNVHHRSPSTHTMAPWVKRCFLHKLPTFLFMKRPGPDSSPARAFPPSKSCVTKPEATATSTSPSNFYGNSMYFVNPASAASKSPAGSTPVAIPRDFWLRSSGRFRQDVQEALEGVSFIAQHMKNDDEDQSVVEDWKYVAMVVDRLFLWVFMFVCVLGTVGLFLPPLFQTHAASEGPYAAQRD", "T1 sequence (P32297 whole entry)": "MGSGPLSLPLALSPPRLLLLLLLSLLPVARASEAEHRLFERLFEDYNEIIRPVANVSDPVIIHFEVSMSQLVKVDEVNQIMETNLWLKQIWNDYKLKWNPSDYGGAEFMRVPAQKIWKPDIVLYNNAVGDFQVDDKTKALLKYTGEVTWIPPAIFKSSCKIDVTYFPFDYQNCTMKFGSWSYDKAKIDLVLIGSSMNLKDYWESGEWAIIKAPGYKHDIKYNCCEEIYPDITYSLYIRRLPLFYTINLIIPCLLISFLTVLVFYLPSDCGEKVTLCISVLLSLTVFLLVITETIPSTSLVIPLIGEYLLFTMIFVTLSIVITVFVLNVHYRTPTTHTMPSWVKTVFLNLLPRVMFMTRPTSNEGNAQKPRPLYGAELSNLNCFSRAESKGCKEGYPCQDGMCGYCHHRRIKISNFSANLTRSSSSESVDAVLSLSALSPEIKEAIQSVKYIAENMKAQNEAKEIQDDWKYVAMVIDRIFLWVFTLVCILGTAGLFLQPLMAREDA", "assay": "Agonist activity at alpha-3-beta-4 nAChR in KXalpha-3-beta-4R2 cells by rubidium efflux assay", "type": "functional, cell-based", "outline": "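KXα3β4R2 cells stably expressing α3β4 nAChRs, grown in MEM/10% FBS with geneticin selection, plated on poly(D-lysine) and grown 48 h at 37 °C to >90% confluence. Loaded with 86Rb+ (2 μCi/well) 4 h at 37 °C, washed in Hepes-buffered saline pH 7.4, then exposed to compound for 2 min. Released 86Rb+ counted by liquid scintillation.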"}, "[2]": {"molecular_target": "T1, Neuronal acetylcholine receptor; alpha3/beta4", "assay": "Agonist activity at alpha-3-beta-4 nAChR in KXalpha-3-beta-4R2 cells by rubidium efflux assay relative to nicotine", "type": "functional, cell-based", "design": "concentration or dose not given beside the values", "outline": "(§1)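 KXα3β4R2 cells (stably expressing α3β4 nAChR) grown in selection MEM with 10% FBS and geneticin, plated on poly(D-lysine) and grown 48 h at 37 °C to >90% confluence. Cells were loaded with 86Rb+ (2 μCi/well) for 4 h at 37 °C and washed three times in buffer A (Hepes/NaCl/KCl/MgSO4/CaCl2/glucose, pH 7.4). Compound in buffer A was applied for 2 min, and efflux was counted by liquid scintillation.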"}, "[3]": {"molecular_target": "T1, Neuronal acetylcholine receptor; alpha3/beta4", "assay": "Agonist activity at alpha3beta4 nAChR in KXalpha-3-beta-4R2 cells by rubidium efflux assay at 1 mM", "type": "functional, cell-based", "outline": "as §1"}, "[4]": {"molecular_target": "T1, Neuronal acetylcholine receptor; alpha3/beta4", "assay": "Displacement of [3H]epibatidine from alpha-3-beta-4 nAChR immobilized on liquid chromatographic stationary phases", "type": "protein-complex assay"}, "[5]": {"molecular_target": "Neuronal acetylcholine receptor; alpha4/beta2 (Homo sapiens) (UniProt P17787+P43681)", "assay": "Displacement of [3H]epibatidine from alpha-4-beta-2 nAChR immobilized on liquid chromatographic stationary phases", "type": "protein-complex assay"}}, "note": "The source made the active and inactive calls. No cut-off for these calls is given here."}
{"smiles": "c1cc2c(cn1)[C@@H]1NCCC[C@@H]1CC2", "values": [{"measurement": "EC50", "setting": "[1]", "result": "> 1000", "unit": "µM"}, {"measurement": "Activity", "setting": "[2]", "result": 10, "unit": "%"}, {"measurement": "Activity", "setting": "[3]", "result": "Active"}]}
{"smiles": "COC(=O)N1CC[C@@H]2C=Cc3cc(Cl)nc(Cl)c3[C@@H]21", "values": [{"measurement": "EC50", "setting": "[1]", "result": 20.8, "unit": "µM"}, {"measurement": "Activity", "setting": "[2]", "result": 100, "unit": "%"}, {"measurement": "Activity", "setting": "[4]", "result": 0.28, "unit": "mL"}, {"measurement": "Activity", "setting": "[5]", "result": 0.28, "unit": "mL"}]}
{"smiles": "COC(=O)N1CCC[C@@H]2C[C@@H](Sc3ccccc3)c3cc(Cl)nc(Cl)c3[C@@H]21", "values": [{"measurement": "EC50", "setting": "[1]", "result": 18.2, "unit": "µM"}, {"measurement": "Activity", "setting": "[2]", "result": 100, "unit": "%"}]}
{"smiles": "Clc1ccc(C2CC3CCC2N3)cn1", "note": "(configuration not stated)", "values": [{"measurement": "Activity", "setting": "[2]", "result": "inactive"}]}
{"smiles": "Clc1cc2c(c(Cl)n1)[C@@H]1NCC[C@@H]1C[C@H]2Sc1ccccc1", "values": [{"measurement": "EC50", "setting": "[1]", "result": 26.4, "unit": "µM"}, {"measurement": "Activity", "setting": "[2]", "result": 35, "unit": "%"}]}
{"smiles": "COC(=O)N1CC[C@@H]2C[C@@H](S(=O)(=O)c3ccccc3)c3cc(Cl)nc(Cl)c3[C@@H]21", "values": [{"measurement": "EC50", "setting": "[1]", "result": "> 1000", "unit": "µM"}, {"measurement": "Activity", "setting": "[2]", "result": 10, "unit": "%"}, {"measurement": "Activity", "setting": "[4]", "result": -0.12, "unit": "mL"}, {"measurement": "Activity", "setting": "[5]", "result": 0.13, "unit": "mL"}]}
{"smiles": "COC(=O)N1CC[C@@H]2C[C@@H](Sc3ccccc3)c3cc(Cl)nc(Cl)c3[C@@H]21", "values": [{"measurement": "EC50", "setting": "[1]", "result": "> 1000", "unit": "µM"}, {"measurement": "Activity", "setting": "[2]", "result": 10, "unit": "%"}, {"measurement": "Activity", "setting": "[3]", "result": "inactive"}, {"measurement": "Activity", "setting": "[4]", "result": -0.04, "unit": "mL"}, {"measurement": "Activity", "setting": "[5]", "result": 0.17, "unit": "mL"}]}
{"smiles": "COC(=O)N1CCC[C@@H]2C=Cc3cc(Cl)nc(Cl)c3[C@@H]21", "values": [{"measurement": "EC50", "setting": "[1]", "result": 13.8, "unit": "µM"}, {"measurement": "Activity", "setting": "[2]", "result": 75, "unit": "%"}]}
{"smiles": "COC(=O)N1CC[C@@H]2CCc3ccnc(Cl)c3[C@@H]21", "values": [{"measurement": "EC50", "setting": "[1]", "result": "> 1000", "unit": "µM"}, {"measurement": "Activity", "setting": "[2]", "result": 10, "unit": "%"}, {"measurement": "Activity", "setting": "[4]", "result": -0.32, "unit": "mL"}, {"measurement": "Activity", "setting": "[5]", "result": 0.18, "unit": "mL"}]}
{"smiles": "CN1CCC[C@H]1c1cccnc1", "values": [{"measurement": "Activity", "setting": "[2]", "result": 100, "unit": "%"}, {"measurement": "Activity", "setting": "[4]", "result": 0.16, "unit": "mL"}, {"measurement": "Activity", "setting": "[5]", "result": 0.26, "unit": "mL"}]}
{"smiles": "COC(=O)N1CC[C@@H]2CCc3ccncc3[C@@H]21", "values": [{"measurement": "Activity", "setting": "[4]", "result": 0.12, "unit": "mL"}, {"measurement": "Activity", "setting": "[5]", "result": 0.23, "unit": "mL"}]}
